Active and inactive are the calls of the source. The calls are words filed in the database; no cut-off is given here. Some results are limits rather than exact numbers.

Series [1] is described as follows: Dissociation constant, pKa of the compound. The series is classed as physicochemical.
The test system of series [2] is HT-29. In words: Antiproliferative activity against human HT-29 cells by MTT assay. The series is classed as functional, cell-based. The method in brief: (§1)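 MTT assay. Cells were grown in DMEM/RPMI 1640 with 10% FBS, penicillin and streptomycin at 37 °C under 5% CO2. After a PBS wash, cells got 0.5 mg/mL MTT for 3 h at 37 °C. Formazan was dissolved in DMSO and absorbance read at 570 nm. Inhibition was expressed as a percentage and IC50 calculated. Means ± SD come from three separate experiments.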

In the next series the test system is HepG2. The experiment in a line: Antiproliferative activity against human HepG2 cells by MTT assay. The class given is functional, cell-based. An outline of the steps:
as §1

Series [3] in a line: Antiproliferative activity against rat 9L-2 cells by MTT assay. The class given is functional, cell-based. The method in brief:
as §1

Series [4] in a line: Cytotoxicity against human CCD-841 cells by MTT assay. The class given is cell-based. The method in brief: as §1
The subject of series [5] is HT-29. In words: Antitumor activity against human HT-29 cells xenografted in nude BALB/c mouse assessed as reduction in tumor volume at 40 mg/kg, ip dosed every day for 21 days. The series is classed as functional, organism-based.
In series [6] the test system is HT-29. The experiment in a line: Antitumor activity against human HT-29 cells xenografted in nude BALB/c mouse assessed as tumor weight level at 40 mg/kg, ip dosed every day for 21 days (reference value: 1.49 +/- 0.27 g). The series is classed as functional.
Series [7] deals with HT-29. In words: Induction of apoptosis in human HT-29 cells at 2.5 uM incubated for 72 hrs by FITC-AnnexinV/PI staining based flow cytometry relative to control. The class given is functional. The method in brief:
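HT29 cells were cultured 12 h, then exposed to compound (0.4, 1.0, 2.5 µM) or vehicle for 72 h. Harvested cells were stained with Annexin V and PI, and apoptotic cell percentages measured by flow cytometry. Means ± SD come from three separate experiments.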

Series [8] relates to HT-29. In words: Induction of apoptosis in human HT-29 cells assessed as increase in Bax protein level at 2.5 uM incubated for 72 hrs by Western blot analysis. The series is classed as functional, cell-based. The method in brief:
(§2)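 HT29 cells (1.5×10^5/mL) were treated for 72 h and lysed. Lysate (0.05 mg/lane) was run on 12% SDS-PAGE and transferred to nitrocellulose. After blocking in 5% non-fat milk, blots were probed for Bax, Bcl-2, cleaved caspase-3, cleaved PARP, LC3, p62 and beclin-1. Levels were normalised to β-actin, and means ± SD taken from three independent assays.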

Series [9] relates to HT-29. In words: Induction of apoptosis in human HT-29 cells assessed as reduction in Bcl2 protein level at 2.5 uM incubated for 72 hrs by Western blot analysis. The class given is functional, cell-based. The method in brief:
as §2

Series [10] deals with HT-29. The experiment in a line: Induction of apoptosis in human HT-29 cells assessed as increase in cleaved PARP protein level at 2.5 uM incubated for 72 hrs by Western blot analysis. The class given is functional, cell-based. An outline of the steps:
as §2

Series [11] deals with HT-29. The experiment in a line: Induction of apoptosis in human HT-29 cells assessed as increase in cleaved caspase-3 protein level at 2.5 uM incubated for 72 hrs by Western blot analysis. The class given is functional, cell-based. An outline of the steps: as §2
The test system of series [12] is HT-29. The experiment in a line: Induction of autophagy in human HT-29 cells assessed as increase in LC3-II protein level at 2.5 uM incubated for 72 hrs by Western blot analysis. The class given is functional, cell-based. The method in brief:
as §2

The subject of series [13] is HT-29. The experiment in a line: Induction of autophagy in human HT-29 cells assessed as increase in Beclin-1 protein level at 2.5 uM incubated for 72 hrs by Western blot analysis. The series is classed as functional, cell-based. The method in brief: as §2
Series [14] has as its system HT-29. The experiment in a line: Induction of autophagy in human HT-29 cells assessed as reduction in p62 protein level at 2.5 uM incubated for 72 hrs by Western blot analysis. The series is classed as functional, cell-based. The method in brief: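 HT29 cells (1.5×10^5/mL) exposed to compound or vehicle for 72 h, then lysed. Lysates (0.05 mg/lane) run on 12% SDS-PAGE, transferred to nitrocellulose, blocked with 5% non-fat milk and probed for LC3, p62, beclin-1 and β-actin. Bands quantified relative to β-actin, with LC3-II/LC3-I ratio also calculated; means ± SD from three independent assays.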

Series [15] concerns HT-29. In words: Induction of apoptosis in human HT-29 cells at 10 uM incubated for 72 hrs by FITC-AnnexinV/PI staining based flow cytometry relative to control. The series is classed as functional. An outline of the steps:
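HT29 cells cultured 12 h, then exposed to compound or vehicle for 72 h. Harvested cells stained with Annexin V plus a viability dye for 15 min at 37 °C. Percentage of apoptotic cells determined by flow cytometry; means ± SD from three separate experiments, compared with control.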

In series [16] the test system is HT-29. In words: Induction of apoptosis in human HT-29 cells assessed as increase in Bax protein level at 10 uM incubated for 72 hrs by Western blot analysis. The series is classed as functional, cell-based. The method in brief: (§3)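 HT29 cells (1.5 × 10^5/mL) treated 72 h with compound or vehicle. Lysates loaded at 0.05 mg/lane on 12% SDS-PAGE, transferred to nitrocellulose, blocked in 5% non-fat milk. Probed with antibodies to Bax, Bcl-2, cleaved caspase-3, cleaved PARP, LC3, p62 and beclin-1. Bands quantified relative to β-actin; three independent assays, means ± SD.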

Series [17] has as its system HT-29. In words: Induction of apoptosis in human HT-29 cells assessed as reduction in Bcl2 protein level at 10 uM incubated for 72 hrs by Western blot analysis. The series is classed as functional, cell-based. An outline of the steps: as §3
Series [18] relates to HT-29. In words: Induction of apoptosis in human HT-29 cells assessed as increase in cleaved PARP protein level at 10 uM incubated for 72 hrs by Western blot analysis. The class given is functional, cell-based. An outline of the steps:
as §3

Series [19] deals with HT-29. In words: Induction of apoptosis in human HT-29 cells assessed as increase in cleaved caspase-3 protein level at 10 uM incubated for 72 hrs by Western blot analysis. The series is classed as functional, cell-based. An outline of the steps: as §3
In series [20] the test system is HT-29. The experiment in a line: Induction of autophagy in human HT-29 cells assessed as increase in LC3-II protein level at 10 uM incubated for 72 hrs by Western blot analysis. The series is classed as functional, cell-based. An outline of the steps:
as §3

Series [21] has as its system HT-29. The experiment in a line: Induction of autophagy in human HT-29 cells assessed as increase in Beclin-1 protein level at 10 uM incubated for 72 hrs by Western blot analysis. The series is classed as functional, cell-based. The method in brief:
as §3

Series [22] has as its system HT-29. In words: Induction of autophagy in human HT-29 cells assessed as reduction in p62 protein level at 10 uM incubated for 72 hrs by Western blot analysis. The series is classed as functional, cell-based. An outline of the steps:
as §3

In series [1], `COc1cc(-c2nc(N(C(=O)OCC3=CCCCC3=O)C(=O)OCC3=CCCCC3=O)cc3c2[nH]c2ccccc23)cc(OC)c1OC` displayed a pKa of 5.3. For the same compound, the half-maximal inhibitory concentration (IC50) with HT-29 [2] worked out at 1.45 µM; with HepG2 it was 2.69 µM; in series [3], 4.85 µM; in series [4] it was 28.1 µM.

Take `C/C=C/C(=O)OCC1=CCCCC1=O`: the IC50 in the series with HT-29 [2] came to 4.37 µM; in the series on HepG2 it was 5.93 µM; in series [3], 7.79 µM; in series [4] it was 7.83 µM. The outcome in the series with HT-29 [5], in the series on HT-29 [8], with HT-29 [9], with HT-29 [10], in the series on HT-29 [11] and in the series on HT-29 [12] was Active. For the same compound, the outcome with HT-29 [13] and in the series on HT-29 [14] was Active. Further, the figures for the Activity with HT-29 [6] and in the series with HT-29 [7] were 0.81 g and 28.8%, respectively.

Regarding `COc1cc(-c2nc(N)cc3c2[nH]c2ccccc23)cc(OC)c1OC`, the figures for the IC50 with HT-29 [2] and with HepG2 were 13.5 µM and 17.1 µM, respectively.

Consider `COc1ccc2c(c1)[nH]c1c(C)nccc12` [HARMINE], for which the concentration for half-maximal inhibition (IC50) was 41.8 µM in the series with HT-29 [2], 49.6 µM with HepG2, 47.8 µM in series [3] and over 50 µM in [4]. The compound also had an Activity with HT-29 [15] of 20.9%. Further, the result in the series with HT-29 [16], with HT-29 [17], in the series with HT-29 [18], with HT-29 [19], in the series with HT-29 [20] and in the series on HT-29 [21] was Active. Further, the result in the series with HT-29 [22] was Active.
